{"source": "ChEMBL document CHEMBL1134556", "about": "“(-)3-[4-[2-(Phenoxazin-10-yl)ethoxy]phenyl]-2-ethoxypropanoic acid [(-)DRF 2725]: a dual PPAR agonist with potent antihyperglycemic and lipid modulating activity” (J Med Chem, 2001)", "format_in_all_cases": "ADME, organism-based", "key": {"[1]": {"test": "Pharmacokinetic parameter in Male Wistar rats at 10 mg/kg oral administration.", "design": "dose 10 mg/kg, route oral", "details": "rat, in vivo", "in_short": "(§1)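 Male Wistar rats; oral arm fasted 14 h, dosed as suspension in 0.25% CMC; IV arm given via tail vein in DMSO 6.6%/Cremophor ELP 6.6%/ethanol 3.3%/saline 83.3%. Retro-orbital blood drawn at 0.05, 0.5, 1, 2, 4, 6, 8, 10 and 21 h. Parameters include AUC0-∞, Cmax, Tmax, Kel, T1/2, Vd, Cl, f. Mean ± SD, n = 4.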"}, "[2]": {"test": "(§2) Pharmacokinetic parameter in Male Wistar rats at 3 mg/kg intravenous administration.", "design": "dose 3 mg/kg, route intravenous", "details": "rat, in vivo", "in_short": "as §1"}, "[3]": {"test_system": "Rattus norvegicus", "test": "as §2", "design": "dose 3 mg/kg, route intravenous", "details": "in vivo", "in_short": "as §1"}}, "data": [{"smiles": "CCO[C@@H](Cc1ccc(OCCN2c3ccccc3Oc3ccccc32)cc1)C(=O)O", "note": "[RAGAGLITAZAR]", "values": [{"measurement": "AUC", "setting": "[1]", "result": 71400, "unit": "ng·h/mL"}, {"measurement": "Cmax", "setting": "[1]", "result": 17200, "unit": "ng/mL"}, {"measurement": "Tmax", "setting": "[1]", "result": 1.5, "unit": "h"}, {"measurement": "bioavailability", "setting": "[1]", "result": 77, "unit": "%"}, {"measurement": "half-life", "setting": "[1]", "result": 2.81, "unit": "h"}, {"measurement": "k el", "setting": "[1]", "result": "6.94e-05", "unit": "s⁻¹"}, {"measurement": "AUC", "setting": "[2]", "result": 27800, "unit": "ng·h/mL"}, {"measurement": "Cmax", "setting": "[2]", "result": 18300, "unit": "ng/mL"}, {"measurement": "clearance", "setting": "[2]", "result": 0.355, "unit": "mL/min"}, {"measurement": "half-life", "setting": "[2]", "result": 4.69, "unit": "h"}, {"measurement": "k el", "setting": "[2]", "result": "4.17e-05", "unit": "s⁻¹"}, {"measurement": "Vd", "setting": "[3]", "result": 36.92, "unit": "mL"}]}]}
